pIC50: −log10 of the molar value.

Common to all, as to assay type: functional
Test [1] is filed under the species Cavia porcellus. Kind of test: Inhibitory concentration of morphine was measured in muscle of the guinea pig ileum. The settings on record: Muscle tissue. In outline: (§1)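 Electrically stimulated longitudinal muscle of guinea pig ileum; agonist IC50 for inhibition of the twitch, with potency expressed relative to a control morphine IC50 run in the same preparation.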

The species named for test [2] is Cavia porcellus. Kind of test: The agonist potency of compound was determined relative to control morphine IC50. In outline:
as §1

Test [3] in a line: Ratio of IC50 of ethylketazocine (EK) in the presence of compound to IC50 of ethylketazocine in the absence of compound. In outline:
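Guinea pig ileum longitudinal muscle, electrically stimulated; the kappa agonist ethylketazocine (EK) was run with and without the test antagonist, given at 20 nM or 2 nM depending on the compound. The IC50 ratio is EK IC50 with antagonist over EK IC50 alone.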

The species entered for test [4] is Cavia porcellus. Kind of test: Inhibitory concentration of compound was measured in muscle of the guinea pig ileum. The settings on record: Muscle tissue. In outline:
as §1

On to `Oc1ccc2c3c1O[C@H]1[C@H](NCCOCCOCCNCc4ccccc4)CC[C@@]4(O)C(C2)N(CC2CC2)CCC314` (some centres not stated), for which the pIC50 (commonly the IC50 on a negative log10 scale, so that one unit is a factor of ten) in test [1] was 6.97; in test [4] it was 6.69. In addition, the Relative potency in test [2] was 5.2. Besides, the IC50 ratio in test [3] turned out to be 3.1.

`NCCOCCOCCN[C@@H]1CC[C@@]2(O)C3Cc4ccc(O)c5c4C2(CCN3CC2CC2)[C@H]1O5` (some centres not stated): the pIC50 in test [1] was 6.91; in test [4], 7.68. Besides, the Relative potency in test [2] amounted to 5.8. The IC50 ratio in test [3] came to 1.1.

On to `N=C(N)NCCOCCOCCN[C@@H]1CC[C@@]2(O)C3Cc4ccc(O)c5c4C2(CCN3CC2CC2)[C@H]1O5.O=S(=O)(O)O` (some centres not stated), for which the figures for the pIC50 in test [1] and in test [4] were 6.98 and 7.94, respectively. In test [2], the Relative potency is 9.1. Moreover, in test [3], the IC50 ratio is 1.
